Results reported in ChEMBL document CHEMBL1135374, “New series of aryloxypropanolamines with both human beta(3)-adrenoceptor agonistic activity and free radical scavenging properties” (2002).

Assays:
Bos taurus [1] = organism: Bos taurus; experiment: Oxidation was assessed indirectly by measuring bovine serum albumin (BSA) thiol protection from the formation of thiobarbituric acid reactive substances (TBARs) by TBARs test at 10 uM; format: functional
Bos taurus [2] = organism: Bos taurus; experiment: Oxidation was assessed indirectly by measuring bovine serum albumin(BSA) thiol protection from the formation of thiobarbituric acid reactive substances (TBARs) by TBARs test at 500 uM; format: functional
Bos taurus [3] = organism: Bos taurus; experiment: Oxidation was assessed indirectly by measuring bovine serum albumin thiol protection by using Ellman''s test at 500 uM; format: functional
How it was run: (§1)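 Hydroxyl radicals from Fenton reaction (Fe2+/H2O2) oxidize BSA. Remaining thiols measured by Ellman's test. Compound present at the stated concentration. Reported as % protection relative to Trolox. Mean ± SEM of three experiments, ANOVA (p < 0.05).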

Bos taurus [4] = organism: Bos taurus; experiment: Oxidation was assessed indirectly by measuring bovine serum albumin(BSA) thiol protection from the formation of thiobarbituric acid reactive substances (TBARs) by TBARs test at 100 uM; format: functional
Bos taurus [5] = organism: Bos taurus; experiment: Oxidation was assessed indirectly by measuring bovine serum albumin thiol protection by using Ellman''s test at 1 mM; format: functional; how it was run: as §1
Bos taurus [6] = organism: Bos taurus; experiment: Oxidation was assessed indirectly by measuring bovine serum albumin (BSA) thiol protection from the formation of thiobarbituric acid reactive substances (TBARs) by TBARs test at 100 uM; format: functional
Bos taurus [7] = organism: Bos taurus; experiment: Oxidation was assessed indirectly by measuring bovine serum albumin (BSA) thiol protection from the formation of thiobarbituric acid reactive substances (TBARs) by TBARs test at 500 uM; format: functional
How it was run: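 Plasma lipid peroxidation induced by Fenton-generated hydroxyl radicals (Fe2+/H2O2), with compound at the stated concentration. Thiobarbituric acid reactive substances quantified. Expressed as % protection relative to Trolox. Mean ± SEM, three experiments, ANOVA (p < 0.05).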

Bos taurus [8] = organism: Bos taurus; experiment: Oxidation was assessed indirectly by measuring bovine serum albumin (BSA) thiol protection by using Ellman''s test at 1 mM; format: functional; how it was run: as §1
Bos taurus [9] = organism: Bos taurus; experiment: Oxidation was assessed indirectly by measuring bovine serum albumin (BSA) thiol protection by using Ellman''s test at 500 uM; format: functional; how it was run: as §1
COS-7 = experiment: CyclicAMP production in untransfected COS-7 cell control; format: functional
How it was run: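 Non-transfected COS-7 cells grown in DMEM/10% FBS at 37 °C, 5% CO2. Preincubated 30 min at 37 °C in serum-free DMEM/25 mM HEPES pH 7.5, then given 10 μM compound plus 0.24 mM IBMX and 0.1 μM propranolol for 20 min. cAMP in cold 5% TCA extract quantified by RIA, pmol/min/well.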

[10] = target: Beta-3 adrenergic receptor (Homo sapiens) (UniProt P13945); experiment: Beta adrenergic activity was determined by measuring cAMP production on human Beta3 adrenergic transfected COS-7 cells; format: functional, cell-based
How it was run: (§2)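 COS-7 cells in DMEM/10% FBS at 37 °C, 5% CO2, lipofected with human β3-receptor plasmid at 70-80% confluence, then grown 24 h. Cells preincubated 30 min at 37 °C in serum-free DMEM/25 mM HEPES pH 7.5, then exposed 20 min to 10 μM compound with 0.24 mM IBMX, with or without 0.1 μM propranolol. cAMP in TCA extract measured by RIA, expressed as pmol/min/well.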

[11] = target: Beta-3 adrenergic receptor (Homo sapiens) (UniProt P13945); experiment: Beta adrenergic activity as cAMP production in human Beta3 adrenergic receptor expressing COS-7 cells with propranolol; format: functional, cell-based; how it was run: as §2
Bos taurus [12] = organism: Bos taurus; experiment: Oxidation was assessed indirectly by measuring bovine serum albumin(BSA) thiol protection from the formation of thiobarbituric acid reactive substances (TBARs) by TBARs test at 10 uM; format: functional

Beta-3 adrenergic receptor (Homo sapiens), sequence (P13945 whole entry, looked up): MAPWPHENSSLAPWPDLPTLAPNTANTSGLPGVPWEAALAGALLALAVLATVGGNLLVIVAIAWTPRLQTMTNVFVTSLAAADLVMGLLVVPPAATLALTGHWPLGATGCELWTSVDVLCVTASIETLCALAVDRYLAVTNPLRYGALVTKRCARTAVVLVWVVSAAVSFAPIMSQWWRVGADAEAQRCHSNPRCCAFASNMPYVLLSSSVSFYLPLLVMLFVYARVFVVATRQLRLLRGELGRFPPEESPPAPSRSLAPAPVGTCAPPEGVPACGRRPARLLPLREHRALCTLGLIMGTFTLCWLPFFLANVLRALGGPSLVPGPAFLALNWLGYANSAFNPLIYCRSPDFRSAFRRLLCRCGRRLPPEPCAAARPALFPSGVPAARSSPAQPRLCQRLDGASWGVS

SMILES: COc1ccccc1OCCNCC(O)COc1cccc2[nH]c3ccccc3c12 (stereo not given) [CARVEDILOL]
- Protection (Bos taurus [1]): 1%
- Protection (Bos taurus [2]): 6.2%
- Protection (Bos taurus [3]): 20%
- Protection (Bos taurus [4]): -0.6%
- Protection (Bos taurus [5]): -88.6%

SMILES: Cc1c(C)c2c(c(C)c1O)CCC(C)(C(=O)O)O2 (stereo not given) [TROLOX]
- Protection (Bos taurus [1]): -21.4%
- Protection (Bos taurus [2]): 64.8%
- Protection (Bos taurus [3]): 31.4%
- Protection (Bos taurus [4]): 7.6%
- Protection (Bos taurus [5]): 75.2%

SMILES: CC(C)(C)c1cc(CCCOc2ccc(NCC(O)COc3cccc4ncccc34)cc2)cc(C(C)(C)C)c1O (stereo not given)
- Protection (Bos taurus [6]): 33.3%
- Protection (Bos taurus [1]): 30.3%
- Protection (Bos taurus [7]): 50.4%
- Protection (Bos taurus [8]): 120.3%
- Protection (Bos taurus [9]): 47.3%
- cAMP production (COS-7): 21.6 pmol/min/well

SMILES: Cc1c(C)c2c(c(C)c1O)CCC(C)(COc1ccc(NCC(O)COc3cccc4[nH]c5ncccc5c34)cc1)O2 (stereo not given)
- Protection (Bos taurus [6]): 53.6%
- Protection (Bos taurus [1]): 44.3%
- Protection (Bos taurus [7]): 75.5%

SMILES: CC(C)(C)c1cc(CCCOc2ccc(NCC(O)COc3cccc4cnccc34)cc2)cc(C(C)(C)C)c1O (stereo not given)
- Protection (Bos taurus [6]): 32.8%
- Protection (Bos taurus [1]): 43.6%
- Protection (Bos taurus [7]): 49.3%
- cAMP production (pM min-1 well-1) [10]: 130
- cAMP production (COS-7): 24.9 pmol/min/well
- cAMP production (pM min-1 well-1) [11]: 76.3

SMILES: Cc1c(C)c2c(c(C)c1O)CCC(C)(COc1ccc(NCC(O)COc3cccc4ncccc34)cc1)O2 (stereo not given)
- Protection (Bos taurus [12]): 37.8%
- Protection (Bos taurus [2]): 78.2%
- Protection (Bos taurus [3]): 49.2%
- cAMP production (pM min-1 well-1) [10]: 103
- cAMP production (COS-7): 26.8 pmol/min/well
- cAMP production (pM min-1 well-1) [11]: 28.6
- Protection (Bos taurus [4]): 64.6%
- Protection (Bos taurus [5]): 82.9%

SMILES: Cc1c(C)c2c(c(C)c1O)CCC(C)(COc1ccc(NCC(O)COc3ccc4ccncc4c3)cc1)O2 (stereo not given)
- cAMP production (COS-7): 33 pmol/min/well
- cAMP production (pM min-1 well-1) [11]: 33.2

SMILES: CC(C)(C)c1cc(CCCOc2ccc(NCC(O)COc3ccc4cccnc4c3)cc2)cc(C(C)(C)C)c1O (stereo not given)
- cAMP production (pM min-1 well-1) [10]: 97.4
- cAMP production (COS-7): 23.3 pmol/min/well
- cAMP production (pM min-1 well-1) [11]: 21.4

SMILES: CC(C)(C)c1cc(CCCOc2ccc(NCC(O)COc3ccc4ccncc4c3)cc2)cc(C(C)(C)C)c1O (stereo not given)
- cAMP production (COS-7): 26.9 pmol/min/well
- cAMP production (pM min-1 well-1) [11]: 23.9

SMILES: Cc1c(C)c2c(c(C)c1O)CCC(C)(COc1ccc(NCC(O)COc3cccc4cnccc34)cc1)O2 (stereo not given)
- Protection (Bos taurus [6]): 49.3%
- Protection (Bos taurus [1]): 39.4%
- Protection (Bos taurus [7]): 94.4%
- Protection (Bos taurus [3]): 54.8%
- cAMP production (pM min-1 well-1) [10]: 142
- cAMP production (COS-7): 28.7 pmol/min/well
- cAMP production (pM min-1 well-1) [11]: 41.6
- Protection (Bos taurus [5]): 115.2%

SMILES: Cc1c(C)c2c(c(C)c1O)CCC(C)(COc1ccc(NCC(O)COc3cccc4[nH]c5ccccc5c34)cc1)O2 (stereo not given)
- cAMP production (COS-7): 31.5 pmol/min/well
- cAMP production (pM min-1 well-1) [11]: 22.3
